Experimental data taken from ChEMBL document CHEMBL4014276, “Diphenylurea derivatives for combating methicillin- and vancomycin-resistant Staphylococcus aureus” (Eur J Med Chem, 2017).
In brackets after ≈: the same amount, converted by molar mass. Activity calls are given as the source filed them. The rule behind the calls is not given here.

Legend:
[1] = Intrinsic clearance in human liver microsomes in absence of NADPH by LC-MS/MS method; format: ADME, microsome; settings: read-out: CLH
[2] = Intrinsic clearance in human liver microsomes in presence of NADPH by LC-MS/MS method; format: ADME, microsome; settings: read-out: CLH
[3] = Apparent permeability across apical to basolateral side in human Caco2 cells at 10 uM after 2 hrs by LC-MS/MS method; format: ADME, cell-based; settings: Caco-2
[4] = Apparent permeability across basolateral to apical side in human Caco2 cells at 10 uM after 2 hrs by LC-MS/MS method; format: ADME, cell-based; settings: Caco-2
[5] = system: Staphylococcus aureus; assay: Antibacterial activity against vancomycin-resistant Staphylococcus aureus VRSA10 after 20 hrs by broth microdilution method; format: functional; settings: VRSA10, 20 h
Procedure, shortened: (§1)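 CLSI broth microdilution in cation-adjusted Mueller Hinton broth; compounds serially diluted, triplicate samples; 37 °C, 20 h. MIC read visually as lowest concentration with no visible growth; mean of triplicate determinations reported.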

[6] = system: Staphylococcus aureus; assay: Bactericidal activity against methicillin-resistant Staphylococcus aureus USA400 NRS123 clinical isolate after 18 hrs by broth microdilution method; format: functional; settings: USA400 NRS123, 18 h
Procedure, shortened: (§2)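 From MIC wells without visible growth, 5 uL spotted onto Tryptic soy agar, incubated 37 °C for at least 18 h; MBC taken as lowest concentration giving 99.9% growth inhibition.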

[7] = system: Staphylococcus aureus; assay: Antibacterial activity against methicillin-resistant Staphylococcus aureus USA100 NRS382 clinical isolate after 20 hrs by broth microdilution method; format: functional; settings: USA100 NRS382, 20 h; procedure, shortened: as §1
[8] = system: Staphylococcus aureus; assay: Bactericidal activity against Staphylococcus aureus RN4220 NRS107 clinical isolate after 18 hrs by broth microdilution method; format: functional; settings: RN4220 NRS107, 18 h; procedure, shortened: as §2
[9] = system: HaCaT; assay: Cytotoxicity against human HaCaT cells up to 64 ug/ml after 2 hrs by MTS assay; format: cell-based
Procedure, shortened: (§3)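 Keratinocytes grown in DMEM with 10% FBS at 37 °C, 5% CO2; exposed in triplicate to 8, 16, 32 and 64 µg/mL for 2 h. DMSO-matched controls. MTS added for 4 h, absorbance at 490 nm. Viability expressed as % of DMSO-treated cells (mean of triplicate ± SD); one-way ANOVA with Dunnett's test, P < 0.05.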

[10] = system: Staphylococcus aureus; assay: Bactericidal activity against vancomycin-resistant Staphylococcus aureus VRSA4 after 18 hrs by broth microdilution method; format: functional; settings: VRSA4, 18 h; procedure, shortened: as §2
[11] = system: Staphylococcus aureus; assay: Antibacterial activity against methicillin-resistant Staphylococcus aureus USA200 NRS383 clinical isolate preincubated followed by bacterial subculturing for 2 weeks; format: functional
[12] = system: Staphylococcus aureus; assay: Antibacterial activity against vancomycin-resistant Staphylococcus aureus VRSA4 after 20 hrs by broth microdilution method; format: functional; settings: VRSA4, 20 h; procedure, shortened: as §1
[13] = system: Staphylococcus aureus; assay: Bactericidal activity against methicillin-resistant Staphylococcus aureus USA300 NRS384 clinical isolate after 18 hrs by broth microdilution method; format: functional; settings: USA300 NRS384, 18 h; procedure, shortened: as §2
[14] = system: Staphylococcus aureus; assay: Antibacterial activity against methicillin-resistant Staphylococcus aureus USA200 NRS383 clinical isolate after 20 hrs by broth microdilution method; format: functional; settings: USA200 NRS383, 20 h; procedure, shortened: as §1
[15] = system: Staphylococcus aureus; assay: Antibacterial activity against Staphylococcus aureus RN4220 NRS107 clinical isolate after 20 hrs by broth microdilution method; format: functional; settings: RN4220 NRS107, 20 h; procedure, shortened: as §1
[16] = system: Staphylococcus aureus; assay: Bactericidal activity against methicillin-resistant Staphylococcus aureus USA200 NRS383 clinical isolate after 18 hrs by broth microdilution method; format: functional; settings: USA200 NRS383, 18 h; procedure, shortened: as §2
[17] = system: Staphylococcus aureus; assay: Antibacterial activity against methicillin-resistant Staphylococcus aureus USA400 NRS123 clinical isolate preincubated followed by bacterial subculturing for 2 weeks; format: functional
[18] = system: Staphylococcus aureus; assay: Bactericidal activity against vancomycin-resistant Staphylococcus aureus VRSA10 after 18 hrs by broth microdilution method; format: functional; settings: VRSA10, 18 h; procedure, shortened: as §2
[19] = system: Staphylococcus aureus; assay: Bactericidal activity against methicillin-resistant Staphylococcus aureus USA100 NRS382 clinical isolate after 18 hrs by broth microdilution method; format: functional; settings: USA100 NRS382, 18 h; procedure, shortened: as §2
[20] = system: Staphylococcus aureus; assay: Antibacterial activity against methicillin-resistant Staphylococcus aureus USA400 NRS123 clinical isolate after 20 hrs by broth microdilution method; format: functional; settings: USA400 NRS123, 20 h; procedure, shortened: as §1
[21] = system: Staphylococcus aureus; assay: Antibacterial activity against methicillin-resistant Staphylococcus aureus USA300 NRS384 clinical isolate after 20 hrs by broth microdilution method; format: functional; settings: USA300 NRS384, 20 h; procedure, shortened: as §1
[22] = system: Staphylococcus aureus; assay: Antibacterial activity against methicillin-resistant Staphylococcus aureus USA300 NRS384 clinical isolate preincubated followed by bacterial subculturing for 2 weeks; format: functional
[23] = system: Staphylococcus aureus; assay: Antibacterial activity against methicillin-resistant Staphylococcus aureus USA100 NRS382 clinical isolate preincubated followed by bacterial subculturing for 2 weeks; format: functional
[24] = Half life in human liver microsomes in presence of NADPH by LC-MS/MS method; format: ADME, microsome
[25] = Half life in human liver microsomes in absence of NADPH by LC-MS/MS method; format: ADME, microsome
[26] = system: HaCaT; assay: Cytotoxicity against human HaCaT cells up to 32 ug/ml after 2 hrs by MTS assay; format: cell-based; procedure, shortened: as §3
[27] = system: J774; assay: Cytotoxicity against mouse J774 cells at 8 ug/ml after 24 hrs by MTS assay; format: cell-based; settings: j774, 24 h
Procedure, shortened: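 Murine macrophages cultured in DMEM plus 10% FBS, 37 °C, 5% CO2; compounds at 8, 16, 32, 64 µg/mL in triplicate for 24 h against DMSO-matched controls. MTS reagent 4 h, read at OD490. Viability as % of DMSO control (triplicate mean ± SD); one-way ANOVA, Dunnett's post hoc, P < 0.05.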

[28] = system: Staphylococcus aureus; assay: Bactericidal activity against methicillin-resistant Staphylococcus aureus USA400 NRS123 clinical isolate assessed as disruption of bacterial membrane by measuring leakage of 260 nM absorbing material at 5 times MIC after 30 mins by spectrophotometric method; format: functional
[29] = system: Staphylococcus aureus; assay: Bactericidal activity against methicillin-resistant Staphylococcus aureus USA400 assessed as time required to reduce log10CFU of bacterial load at 4 times MIC by time kill assay; format: functional
[30] = system: Staphylococcus aureus; assay: Bactericidal activity against methicillin-resistant Staphylococcus aureus USA400 NRS123 clinical isolate assessed as disruption of bacterial membrane by measuring leakage of 280 nM absorbing material at 5 times MIC after 30 mins by spectrophotometric method; format: functional
[31] = system: Staphylococcus aureus; assay: Antibacterial activity against methicillin-resistant Staphylococcus aureus USA400 infected in Caenorhabditis elegans AU37 harboring (sek-1(km4);glp-4(bn2)I) mutant assessed as reduction in colony forming units at 10 ug/ml after 20 hrs by microscopic method relative to control; format: functional; design: scale not given: the % may be the effect or the level left
Procedure, shortened: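 C. elegans AU37 L4/adult worms infected on MRSA USA400 lawn 6 h, washed in M9; 15-25 worms per well treated with 10 µg/mL in triplicate for 20 h, PBS negative control; worms lysed with silicon carbide, plated on TSA with 5 µg/mL nalidixic acid, 37 °C 18 h; CFU per worm, Student's t-test with Holm-Sidak correction.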

[32] = system: Staphylococcus aureus; assay: Bactericidal activity against methicillin-resistant Staphylococcus aureus USA400 infected in mouse J774 cells assessed as reduction in colony forming units at 16 ug/ml after 24 hrs by time kill assay relative to control; format: functional
Procedure, shortened: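 J774 murine macrophages in DMEM/10% FBS infected with MRSA USA400 at MOI ~100:1 for 1 h, extracellular bacteria killed with gentamicin 50 µg/mL; treated at 16 µg/mL in triplicate; after 4, 8 or 24 h cells washed, lysed with 0.1% Triton X-100, plated for CFU; percent reduction versus untreated, t-test.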

Row | Structure (SMILES) | MIC [5] [µg/mL] | MBC [6] [µg/mL] | MIC [7] [µg/mL] | MBC [8] [µg/mL] | MBC [10] [µg/mL] | Activity [11] | MIC [12] [µg/mL] | MBC [13] [µg/mL] | MIC [14] [µg/mL] | MIC [15] [µg/mL] | MBC [16] [µg/mL] | Activity [17] | MBC [18] [µg/mL] | MBC [19] [µg/mL] | MIC [20] [µg/mL] | MIC [21] [µg/mL] | Activity [22] | Activity [23] | Time [29] | also measured
1 | CC(=O)CC(c1ccccc1)c1c(O)c2ccccc2oc1=O (stereo not given) [WARFARIN] |  |  |  |  |  |  |  |  |  |  |  |  |  |  |  |  |  |  |  | microsomal CLint [1]: < 9.6 µL/min/mg; microsomal CLint [2]: < 9.6 µL/min/mg; Papp A→B at 2 h, 10 µM [3]: 27.7 ×10⁻⁶ cm/s; Papp B→A at 2 h, 10 µM [4]: 20.3 ×10⁻⁶ cm/s
2 | CCCCCOc1ccc(NC(=O)Nc2ccc(/C(C)=N/NC(=N)N)cc2)cc1 | 4 (≈ 10.1 µM) | 16 (≈ 40.4 µM) | 4 (≈ 10.1 µM) | 8 (≈ 20.2 µM) | 4 (≈ 10.1 µM) | Active | 4 (≈ 10.1 µM) | 4 (≈ 10.1 µM) | 4 (≈ 10.1 µM) | 4 (≈ 10.1 µM) | 4 (≈ 10.1 µM) | Active | 8 (≈ 20.2 µM) | 4 (≈ 10.1 µM) | 4 (≈ 10.1 µM) | 4 (≈ 10.1 µM) | Active | Active |  | Activity [9]: Non-Toxic
3 | Cc1ncc2n1-c1ccc(Cl)cc1C(c1ccccc1F)=NC2 [MIDAZOLAM] |  |  |  |  |  |  |  |  |  |  |  |  |  |  |  |  |  |  |  | half-life [24]: 5.7 min; microsomal CLint [1]: < 9.6 µL/min/mg; microsomal CLint [2]: 402 µL/min/mg; half-life [25]: > 240 min
4 | C/C(=N\NC(=N)N)c1ccc(NC(=O)Nc2ccc(OCCC(C)C)cc2)cc1 | 2 (≈ 5.04 µM) | 4 (≈ 10.1 µM) | 4 (≈ 10.1 µM) | 4 (≈ 10.1 µM) | 4 (≈ 10.1 µM) | Active | 4 (≈ 10.1 µM) | 4 (≈ 10.1 µM) | 2 (≈ 5.04 µM) | 2 (≈ 5.04 µM) | 4 (≈ 10.1 µM) | Active | 4 (≈ 10.1 µM) | 4 (≈ 10.1 µM) | 2 (≈ 5.04 µM) | 2 (≈ 5.04 µM) | Active | Active | <=4 hr | Activity [26]: Non-Toxic; Activity [27]: Toxic; Activity [28]: inactive; Activity [30]: inactive
5 | C/C(=N\NC(=N)N)c1ccc(NC(=O)Nc2ccc(OCCCC(C)C)cc2)cc1 | 4 (≈ 9.74 µM) | 8 (≈ 19.5 µM) | 4 (≈ 9.74 µM) | 4 (≈ 9.74 µM) | 4 (≈ 9.74 µM) | Active | 4 (≈ 9.74 µM) | 8 (≈ 19.5 µM) | 4 (≈ 9.74 µM) | 4 (≈ 9.74 µM) | 8 (≈ 19.5 µM) | Active | 4 (≈ 9.74 µM) | 8 (≈ 19.5 µM) | 4 (≈ 9.74 µM) | 8 (≈ 19.5 µM) | Active | Active | <=4 hr | 
6 | CN[C@H](CC(C)C)C(=O)N[C@H]1C(=O)N[C@@H](CC(N)=O)C(=O)N[C@H]2C(=O)N[C@H]3C(=O)N[C@H](C(=O)N[C@H](C(=O)O)c4cc(O)cc(O)c4-c4cc3ccc4O)[C@H](O)c3ccc(c(Cl)c3)Oc3cc2cc(c3O[C@@H]2O[C@H](CO)[C@@H](O)[C@H](O)[C@H]2O[C@H]2C[C@](C)(N)[C@H](O)[C@H](C)O2)Oc2ccc(cc2Cl)[C@H]1O [VANCOMYCIN] | > 128 | 0.5 (≈ 0.345 µM) | < 1 | 1 (≈ 0.69 µM) | > 128 |  | > 128 | 1 (≈ 0.69 µM) |  |  | 0.5 (≈ 0.345 µM) |  | > 128 | < 1 |  |  |  |  | 24 h | Activity [31]: 25%; Activity [28]: inactive; Activity [30]: inactive; Activity [32]: inactive
7 | CNC(=C[N+](=O)[O-])NCCSCc1ccc(CN(C)C)o1 [RANITIDINE] |  |  |  |  |  |  |  |  |  |  |  |  |  |  |  |  |  |  |  | Papp B→A at 2 h, 10 µM [4]: 2.31 ×10⁻⁶ cm/s
